Data: ChEMBL document CHEMBL5674889, “Enhanced JunD/RSK3 signalling due to loss of BRD4/FOXD3/miR-548d-3p axis determines BET inhibition resistance” (2020)
Calls of active or inactive are those of the source. No cut-off for these calls is given here.

Legend:
BT-549 [1] = experiment: Effect on human BT-549 cells assessed as miR-548d-5p expression at 1 uM by real-time PCR analysis; assay type: functional, cell-based
MDA-MB-231 [2] = experiment: Antiproliferative activity in human MDA-MB-231 cells assessed as inhibition of cell growth at 1 uM by CCK-8 assay; assay type: functional, cell-based
MDA-MB-231 [3] = experiment: Effect on human MDA-MB-231 cells assessed as RSK3 protein expression at 1 uM for 24 hrs by Western blot analysis; assay type: functional, cell-based
Method in brief: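 Western blot for RSK3 in MDA-MB-231 and BT549 cells treated with DMSO or 1 μM for 0, 12 and 24 h. Antibody used at 1:1000.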

MDA-MB-231 [4] = experiment: Antiproliferative activity in human JUND-overexpressing MDA-MB-231 cells assessed as cell viability at 1 uM by CellTiter-Glo luminescent cell viability assay; assay type: functional, cell-based
Method in brief: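 Stable JUND-knockdown (shRNA, puromycin 1.0 μg/ml selection) or JUND-overexpressing clones and vector controls, seeded 3000 cells/well and adhered overnight, then given DMSO or JQ1 (1 μM) for 48 h. Read-out CellTiter-Glo luminescence normalized to DMSO control; triplicates, mean ± SD, one-way ANOVA.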

MDA-MB-231 [5] = experiment: Antiproliferative activity in human JUND-knockdown MDA-MB-231 cells assessed as stronger tumor sphere formation at 1 uM by tumor sphere assay; assay type: functional, cell-based
MDA-MB-231 [6] = experiment: Cytotoxicity in human RSK3-overexpressing MDA-MB-231 cells assessed as cell viability at 1 uM for 48 hrs by CellTiter-Glo luminescent cell viability assay; assay type: functional, cell-based
Method in brief: (§1)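 CellTiter-Glo viability: stable overexpressing or shRNA clones (puromycin 1.0 μg/ml selection) seeded 3000 cells/well, adhered overnight, then exposed to 1 μM for 48 h. Luminescence is background-subtracted and normalised to DMSO-treated control. Triplicates, mean ± SD, one-way ANOVA. MDA-MB-231 cells are kept in DMEM and BT549 in RPMI-1640, each with 10% FBS.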

MDA-MB-231 [7] = experiment: Effect of human RSK3-overexpressing MDA-MB-231 cells assessed as suppression of tumour sphere formation at 1 uM by Tumour sphere assay; assay type: functional, cell-based
BT-549 [8] = experiment: Effect on human JUND-knockdown BT-549 cells assessed as reduction of RSK3 protein expression at 1 uM by Western blot analysis; assay type: functional, cell-based
Method in brief: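 RSK3 and JunD were probed by western blot in JUND-knockdown or JUND-overexpressing stable clones and their controls, all selected with puromycin 1.0 μg/ml. Antibodies used at 1:1000.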

BT-549 [9] = experiment: Effect of human RSK3-overexpressing BT-549 cells assessed as suppression of tumour sphere formation at 1 uM by Tumour sphere assay; assay type: functional, cell-based
HEK-293T [10] = experiment: Effect on induction of RPS6KA2 transcription in human HEK293T cells transfected with RPS6KA2 assessed as luciferase activity at 1 uM for 6 hrs by Luciferase reporter assay; assay type: functional, cell-based
Method in brief: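 HEK293T were transfected with wild-type or mutant RPS6KA2 enhancer luciferase construct, ± JUND co-transfection (FuGene 6, 24 h). Cells then treated with DMSO or JQ1 1 μM for 6 h. Dual-luciferase activity expressed as fold over vector control; three experiments in triplicate.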

MDA-MB-231 [11] = experiment: Antiproliferative activity in human RPS6KA2-knockdown MDA-MB-231 cells assessed as cell viability at 1 uM for 48 hrs by CellTiter-Glo luminescent cell viability assay; assay type: functional, cell-based; method in brief: as §1
MDA-MB-231 [12] = experiment: Induction of apoptosis in human RPS6KA2-knockdown MDA-MB-231 cells at 1 uM by FACS assay; assay type: functional, cell-based
Method in brief: (§2)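 Stable clones (vector, RSK3-overexpressing or RPS6KA2-knockdown) treated ± JQ1 1 μM. Cells washed twice in PBS, resuspended at 1 × 10^6 cells/ml in binding buffer, stained with Annexin V-FITC and propidium iodide for 10 min at room temperature in the dark, then read by flow cytometry. Three independent experiments; one-way ANOVA.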

BT-549 [13] = experiment: Induction of apoptosis in human RPS6KA2-knockdown BT-549 cells at 1 uM by FACS assay; assay type: functional, cell-based; method in brief: as §2
MDA-MB-231 [14] = experiment: Effect on human RPS6KA2-knockdown MDA-MB-231 cells assessed as inhibition tumor sphere formation at 1 uM by Tumor sphere assay; assay type: functional, cell-based
MDA-MB-231 [15] = experiment: Effect on human MDA-MB-231 cells assessed as JunD protein expression in the presence of miR-548d-3p at 1 uM by Western blot analysis; assay type: functional, cell-based
MDA-MB-231 [16] = experiment: Antiproliferative activity in human MDA-MB-231 cells assessed as cell growth in the presence of miR-548d-3p at 1 uM by CCK-8 assay; assay type: functional, cell-based
Method in brief: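 BLBC cells transfected with miR-548d-3p mimic or inhibitor, with or without JQ1; growth read by CCK-8 assay relative to DMSO-treated control, seeded at 3000/well. Triplicates, mean ± SD, one-way ANOVA.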

HEK-293T [17] = experiment: Effect on human HEK293T cells transfected with BRD4 assessed as decrease in luciferase activity at 1 uM for 6 hrs by Luciferase reporter assay; assay type: functional, cell-based
BT-549 [18] = experiment: Effect on human BRD4-knockdown BT-549 assessed as decreased luciferase activity at 1 uM for 6 hrs by Luciferase reporter assay; assay type: functional, cell-based
MDA-MB-231 [19] = experiment: Antiproliferative activity in human FOXD3-knockdown MDA-MB-231 cells assessed as cell growth at 1 uM by CCK-8 assay; assay type: functional, cell-based
MDA-MB-231 [20] = experiment: Antiproliferative activity in human FOXD3-knockdown MDA-MB-231 cells co-silenced with shRNA of RPS6KA2 assessed as cell growth at 1 uM by CCK-8 assay; assay type: functional, cell-based
BT-549 [21] = experiment: Antiproliferative activity in human BT-549 cells assessed as cell growth in the presence of gefitinib at 1 uM by CellTiter-Glo luminescent cell viability assay; assay type: functional, cell-based
Method in brief: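 BLBC cells seeded at 3000/well, adhered overnight, then exposed to JQ1 (1 μM) with or without an EGFR inhibitor (1 μM) for 48 h; control and RPS6KA2-shRNA clones tested. Viability by CellTiter-Glo luminescence, background-subtracted and normalized to DMSO-treated control; triplicates, mean ± SD, one-way ANOVA against JQ1 alone.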

MDA-MB-231 [22] = experiment: Antiproliferative activity in human JunD-overexpressing MDA-MB-231 cells assessed as cell growth in the presence of osimertinib at 1 uM by CCK-8 assay; assay type: functional, cell-based
Method in brief: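 Vector control, RSK3- or JunD-overexpressing cells seeded 3000/well, adhered overnight, then treated with JQ1 alone or combined with kinase inhibitors for 48 h; growth by CCK-8, normalized to DMSO control; triplicates, mean ± SD.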

MDA-MB-231 [23] = experiment: Antiproliferative activity in human MDA-MB-231 cells assessed as inhibited cell growth at 1 uM by CCK-8 assay; assay type: functional, cell-based
MDA-MB-231 [24] = experiment: Induction of apoptosis in human MDA-MB-231 cells over expressing RSK3 assessed as viable cells at 1 uM by Annexin V-FITC flow cytometric analysis (reference value: 91.18%); assay type: functional; settings: read-out: Activity; method in brief: as §2

Cc1sc2c(c1C)C(c1ccc(Cl)cc1)=N[C@@H](CC(=O)OC(C)(C)C)c1nnc(C)n1-2 was tested, and the Activity (BT-549 [1]) was “Active”, the Activity (MDA-MB-231 [2]) was “Active” and the Activity (MDA-MB-231 [3]) was “Active”. The Activity (MDA-MB-231 [4]) was “Active”, the Activity (MDA-MB-231 [5]) was “Active” and the Activity (MDA-MB-231 [6]) was “Active”. The Activity (MDA-MB-231 [7]) was “Active”, the Activity (BT-549 [8]) was “Active” and the Activity (BT-549 [9]) was “Active”. The Activity (HEK-293T [10]) was “Active”, the Activity (MDA-MB-231 [11]) was “Active” and the Activity (MDA-MB-231 [12]) was “Active”. For the same compound, the Activity (BT-549 [13]) was “Active”, the Activity (MDA-MB-231 [14]) was “Active” and the Activity (MDA-MB-231 [15]) was “Active”. For the same compound, the Activity (MDA-MB-231 [16]) was “Active”, the Activity (HEK-293T [17]) was “Active” and the Activity (BT-549 [18]) was “Active”. The Activity (MDA-MB-231 [19]) was “Active”, the Activity (MDA-MB-231 [20]) was “Active” and the Activity (BT-549 [21]) was “Active”. For the same compound, the Activity (MDA-MB-231 [22]) was “Active”, the Activity (MDA-MB-231 [23]) was “Active” and the viability at 1 µM (MDA-MB-231 [24]) was 88.3%.
